The values below come from ChEMBL document CHEMBL4024801, “Synthesis and Structure-Activity Relationship (SAR) Studies of Novel Pyrazolopyridine Derivatives as Inhibitors of Enterovirus Replication” (J Med Chem, 2018).

One data set relates to Poliovirus 3. Nature of the data set: Antiviral activity against Poliovirus 3 infected in human HeLa-RW cells assessed as protection against virus-induced cytopathic effect after 3 to 4 days by crystal violet staining-based spectrophotometric method. It counts as functional, cell-based. The following applies: Enterovirus C. Summed up: (§1)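 HeLa-RW cells grown in DMEM with penicillin, streptomycin, glutamine and 10% FBS. They were infected at a low MOI pre-set to give full CPE in 3-4 days. Compound in DMSO was added as serial 2-fold dilutions (7 points), each in triplicate. When control CPE was maximal, cells were fixed with 4% formaldehyde, stained with 0.25% crystal violet and read at OD590. EC50 came from a four-parameter or sigmoidal fit.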
(In general: Cytopathic effects are the visible damage that an infection or toxin causes in cultured cells.)

For the next data set, the system named is Poliovirus 1. The data set is described as follows: Antiviral activity against Poliovirus 1 infected in human HeLa-RW cells assessed as protection against virus-induced cytopathic effect after 3 to 4 days by crystal violet staining-based spectrophotometric method. Type of data set: functional, cell-based. Conditions: Enterovirus C. In short, it runs like this: as §1

The next data set concerns Coxsackievirus B3. The data set is described as follows: Antiviral activity against Coxsackievirus B3 infected in human HeLa-RW cells assessed as protection against virus-induced cytopathic effect after 3 to 4 days by crystal violet staining-based spectrophotometric method. Conditions: Enterovirus B. It counts as functional, cell-based. Summed up:
as §1

In the next data set the test system is Enterovirus A71. The data set is described as follows: Antiviral activity against Enterovirus A71 infected in monkey LLC-MK2 cells assessed as protection against virus-induced cytopathic effect after 3 to 4 days by crystal violet staining-based spectrophotometric method. The following applies: Enterovirus A. It counts as functional, cell-based. In short, it runs like this: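 EV-A71 was tested in LLC-MK2 cells grown in DMEM with 10% FBS, penicillin, streptomycin and glutamine, at a low MOI preset to give full CPE in 3–4 days. Compound was dissolved in DMSO and diluted 2-fold, in triplicate. Cells were fixed with formaldehyde when control CPE was maximal, then stained with crystal violet and read at OD590. EC50 came from a 7-point four-parameter or sigmoidal fit.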

A short description of data set [1]: Selectivity index, ratio of CC50 for human HeLa-RW cells to EC50 for Coxsackievirus B3. It counts as toxicity. Conditions: read-out: Ratio CC50/EC50. In short, it runs like this: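 HeLa-RW cells in DMEM with 10% FBS were used for both arms. For EC50, cells were infected with CVB3-H3 at a low MOI giving full CPE in 3–4 days and exposed to 2-fold compound dilutions, in triplicate, with a 7-point fit. For CC50, uninfected cells got 2-fold dilutions for the same period. Both arms were fixed, crystal violet-stained and read at OD590.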

The next data set has as its system LLC-MK2. Nature of the data set: Cytotoxicity against monkey LLC-MK2 cells after 3 to 4 days by crystal violet staining-based spectrophotometric method. It counts as cell-based, Macaca mulatta. The following applies: rhesus monkey. In short, it runs like this: (§2)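 Uninfected cells (HeLa-RW or LLC-MK2, in DMEM with penicillin, streptomycin, glutamine and 10% FBS) were exposed to serial 2-fold compound dilutions for the same period as the CPE assay. They were then fixed with formaldehyde, stained with crystal violet and read by OD590 spectrophotometry to derive CC50. Values are means ± s.d. of 3 experiments, or the average of triplicates in one.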

Data set [2] in a line: Selectivity index, ratio of CC50 for monkey LLC-MK2 cells to EC50 for Enterovirus A71. Conditions: read-out: Ratio CC50/EC50. It counts as toxicity. In short, it runs like this:
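LLC-MK2 cells in DMEM with 10% FBS were used for both arms. For EC50, cells were infected with EV-A71 at a low MOI giving full CPE in 3–4 days and exposed to 2-fold compound dilutions, in triplicate. For CC50, uninfected cells got 2-fold dilutions for the same period. Both arms were formaldehyde-fixed, crystal violet-stained and read at OD590.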

The nature of data set [3]: Cytotoxicity against human HeLa-RW cells after 3 to 4 days by crystal violet staining-based spectrophotometric method. Type of data set: cell-based. Conditions: hela-rw. Summed up: as §2

pEC50: −log10 of the molar value.

The term pEC50 denotes −log10 of the EC50, conventionally taken in molar units. As to `CC(C)n1ncc2c(C(=O)Nc3cc(F)cc(F)c3)cc(-c3cccs3)nc21`, the pEC50 with Poliovirus 3, in the data set with Poliovirus 1, in the data set with Coxsackievirus B3 and with Enterovirus A71 was less than 5.00 throughout.

In the case of `CC(C)n1ncc2c(C(=O)N(C)c3ccccn3)cc(-c3cccs3)nc21`, the pEC50 with Poliovirus 3 was less than 5.00; with Poliovirus 1, less than 5.00; in the data set on Coxsackievirus B3, less than 4.60; with Enterovirus A71, less than 5.00.

Take `CC(C)n1ncc2c(NC(=O)c3cc(-c4cccs4)nc4c3cnn4C(C)C)cc(-c3cccs3)nc21`: the pEC50 with Poliovirus 3, with Poliovirus 1, in the data set with Coxsackievirus B3 and in the data set with Enterovirus A71 was less than 5.00 throughout.

Take `CC(C)n1ncc2c(C(=O)Nc3ccccc3F)cc(-c3nccs3)nc21`: the pEC50 with Poliovirus 3, in the data set on Poliovirus 1, in the data set on Coxsackievirus B3 and in the data set on Enterovirus A71 was less than 5.00 in each case.

What is called CC50 is the concentration giving 50% cytotoxicity. Regarding `CC(C)n1ncc2c(C(=O)Nc3ccc(F)cc3)cc(-c3ccco3)nc21`, the pEC50 in the data set on Poliovirus 3 was less than 4.60; in the data set with Poliovirus 1 it was less than 4.60; in the data set with Coxsackievirus B3, 5.62; with Enterovirus A71 it was 5.59. Besides, the selectivity ratio in data set [1] was greater than 83; in data set [2] it was greater than 76.9. The CC50 (in the data set with LLC-MK2; in data set [3]) was greater than 200 µM each time.

Turning to `CC(C)n1ncc2c(S(=O)(=O)Nc3ccc(F)cc3)cc(-c3cccs3)nc21`, the pEC50 in the data set on Poliovirus 3, in the data set on Poliovirus 1, in the data set on Coxsackievirus B3 and with Enterovirus A71 was less than 5.00 each time.

On to `CC(C)n1ncc2c(C(=S)Nc3ccc(F)cc3)cc(-c3cccs3)nc21`, for which the pEC50 with Poliovirus 3, in the data set on Poliovirus 1, in the data set on Coxsackievirus B3 and in the data set with Enterovirus A71 was less than 5.00 in each case.

With `CC(C)n1cnc2c(C(=O)Nc3ccc(F)cc3)cc(-c3cccs3)nc21`, the pEC50 with Poliovirus 3, in the data set with Poliovirus 1, with Coxsackievirus B3 and in the data set on Enterovirus A71 was less than 5.00 in each case.

`CC(C)n1ncc2c(C(=O)Nc3ccc(F)cc3)nc(-c3cccs3)nc21`: the pEC50 in the data set with Poliovirus 3, in the data set on Poliovirus 1, with Coxsackievirus B3 and with Enterovirus A71 was less than 5.00 in each case.

With `CC(C)n1ncc2c(NS(=O)(=O)c3ccc(F)cc3)cc(-c3cccs3)nc21`, the pEC50 in the data set on Poliovirus 3, with Poliovirus 1, in the data set on Coxsackievirus B3 and in the data set on Enterovirus A71 was less than 5.00 each time.

Take `CC(C)n1ncc2c(C(=O)Nc3ccc(S(N)(=O)=O)cc3)cc(-c3cccs3)nc21`: the pEC50 in the data set with Poliovirus 3, with Poliovirus 1, with Coxsackievirus B3 and in the data set on Enterovirus A71 was less than 5.00 each time.

Regarding `CC(C)n1ncc2c(C(=O)Nc3ccccc3F)cc(-c3ccncc3)nc21`, the pEC50 was less than 4.60 in the data set on Poliovirus 3, less than 4.60 in the data set on Poliovirus 1, 5.29 in the data set with Coxsackievirus B3 and less than 5.00 with Enterovirus A71. The selectivity ratio in data set [1] was found to be 7.4. Moreover, the results for the CC50 (with LLC-MK2; in data set [3]) were 45 µM and 37.5 µM, respectively.

Turning to `CC(C)n1ncc2c(C(=O)Nc3ccccc3C(F)(F)F)cc(-c3cccs3)nc21`, the pEC50 in the data set on Poliovirus 3, in the data set on Poliovirus 1, with Coxsackievirus B3 and in the data set on Enterovirus A71 was less than 5.00 throughout.

With `CC(C)n1ccc2c(C(=O)Nc3ccncc3)cc(-c3cccs3)nc21`, the pEC50 with Poliovirus 3, with Poliovirus 1, in the data set on Coxsackievirus B3 and in the data set with Enterovirus A71 was less than 5.00 each time.

In the case of `CC(C)n1ncc2c(C(=O)Nc3ccccc3F)cc(-c3cncs3)nc21`, the pEC50 is less than 4.60 in the data set with Poliovirus 3, less than 4.60 in the data set with Poliovirus 1, 5.48 with Coxsackievirus B3 and 5.43 in the data set on Enterovirus A71. In addition, the selectivity ratio was greater than 60.6 in data set [1] and 27 in data set [2]. Besides, the figures for the CC50 (in the data set with LLC-MK2; in data set [3]) were 100 µM and greater than 200 µM, respectively.

As to `CC(C)n1ncc2c(C(=N)Nc3cccnc3)cc(-c3cccs3)nc21`, the pEC50 in the data set on Poliovirus 3, in the data set on Poliovirus 1, in the data set on Coxsackievirus B3 and in the data set with Enterovirus A71 was less than 5.00 in each case.

Regarding `CC(C)n1ncc2c(C(=O)Nc3ccccc3F)cc(-c3cccnc3)nc21`, the pEC50 is less than 4.60 in the data set with Poliovirus 3, less than 4.60 in the data set on Poliovirus 1, 5.15 with Coxsackievirus B3 and less than 5.00 in the data set with Enterovirus A71. The selectivity ratio in data set [1] was found to be 5.4. Moreover, the CC50 in the data set with LLC-MK2 was 50 µM; in data set [3], 37.5 µM.

Consider `CC(C)n1ncc2c(C(=O)Nc3ccc(F)c(F)c3)cc(-c3cccs3)nc21`, for which the pEC50 in the data set with Poliovirus 3 was less than 5.00; in the data set on Poliovirus 1, less than 5.00; with Coxsackievirus B3 it was 5.89; with Enterovirus A71, less than 4.60. Also, the selectivity ratio in data set [1] is greater than 154. Also, the CC50 (with LLC-MK2; in data set [3]) was greater than 200 µM in each case.

Turning to `CC(C)n1ncc2c(C(=O)Nc3cccc(S(N)(=O)=O)c3)cc(C3CC3)nc21`, the pEC50 in the data set on Poliovirus 3, in the data set with Poliovirus 1, with Coxsackievirus B3 and in the data set with Enterovirus A71 was less than 5.00 each time.

Consider `CC(C)n1ncc2c(C(=O)Nc3ccc(F)cc3Br)cc(-c3cccs3)nc21`, for which the negative logarithm of the EC50 (pEC50) in the data set on Poliovirus 3, in the data set with Poliovirus 1, in the data set with Coxsackievirus B3 and in the data set with Enterovirus A71 was less than 5.00 throughout.

In the case of `CC(C)n1ccc2c(C(=O)Nc3ccc(F)cc3)cc(-c3cccs3)nc21`, the negative-log EC50 (pEC50) is less than 4.60 in the data set on Poliovirus 3, less than 4.60 in the data set with Poliovirus 1, 5.51 in the data set on Coxsackievirus B3 and less than 4.60 with Enterovirus A71. Besides, the selectivity ratio in data set [1] was greater than 64.5. The CC50 (in the data set with LLC-MK2; in data set [3]) was greater than 200 µM each time.

Regarding `CC(C)n1ncc2c(C(=O)Nc3ccncc3)cc(-c3ccsc3)nc21`, the pEC50 in the data set on Poliovirus 3, with Poliovirus 1, with Coxsackievirus B3 and in the data set with Enterovirus A71 was less than 5.00 each time.

As for `CC(C)n1nnc2c(C(=O)Nc3ccc(F)cc3)cc(-c3cccs3)nc21`, the pEC50 with Poliovirus 3, in the data set on Poliovirus 1, in the data set with Coxsackievirus B3 and with Enterovirus A71 was less than 5.00 each time.

For `CC(C)n1ncc2c(-c3nc4ccc(F)cc4o3)cc(-c3cccs3)nc21`, the pEC50 with Poliovirus 3, in the data set with Poliovirus 1, in the data set on Coxsackievirus B3 and in the data set on Enterovirus A71 was less than 5.00 throughout.

For `CC(C)n1ncc2c(C(=O)Nc3ccccc3F)cc(-c3ccccn3)nc21`, the pEC50 with Poliovirus 3 is less than 4.60; in the data set on Poliovirus 1, less than 4.60; with Coxsackievirus B3, 5.16; with Enterovirus A71 it was less than 5.00. For the same compound, in data set [1], the selectivity ratio is greater than 29. The CC50 in the data set on LLC-MK2 is 100 µM; in data set [3], greater than 200 µM.

Regarding `CC(C)n1ncc2c(C(=O)Nc3ccc(F)cc3)cc(-c3ccsc3)nc21`, the pEC50 in the data set with Poliovirus 3 is less than 4.60; in the data set with Poliovirus 1, less than 4.60; with Coxsackievirus B3 it was 5.89; in the data set with Enterovirus A71, 5.85. The figures for the selectivity ratio in data set [1] and in data set [2] were 19.2 and greater than 143, respectively. In addition, the CC50 with LLC-MK2 was greater than 200 µM; in data set [3], 25 µM.

Consider `CC(C)n1ncc2c(C(=O)Nc3ccccc3F)cc(-c3ccccc3)nc21`, for which the pEC50 was less than 4.60 in the data set with Poliovirus 3, less than 4.60 with Poliovirus 1, 5.35 in the data set with Coxsackievirus B3 and 5.24 in the data set on Enterovirus A71. The selectivity ratio in data set [1] is 8.3; in data set [2] it was greater than 35.1. For the same compound, the CC50 in the data set with LLC-MK2 is greater than 200 µM; in data set [3], 37.5 µM.

In the case of `CC(C)n1ncc2c(C(=N)Nc3ccc(F)cc3)cc(-c3cccs3)nc21`, the pEC50 in the data set with Poliovirus 3, in the data set with Poliovirus 1, in the data set on Coxsackievirus B3 and in the data set with Enterovirus A71 was less than 5.00 each time.

`CC(C)n1ncc2c(C(=O)Nc3ccc(C(F)(F)F)cc3)cc(-c3cccs3)nc21`: the pEC50 in the data set on Poliovirus 3, with Poliovirus 1, with Coxsackievirus B3 and in the data set with Enterovirus A71 was less than 4.60 throughout.

As for `CC(C)n1ncc2c(C(=O)Nc3ccccc3F)cc(-c3cnco3)nc21`, the pEC50 in the data set on Poliovirus 3, with Poliovirus 1, with Coxsackievirus B3 and in the data set with Enterovirus A71 was less than 5.00 each time.
